High-throughput results deposited in PubChem BioAssay by several laboratories.
tolC growth inh: growth inhibitors of E. coli BW25113 tolC mutant. OD615. growth inhibition, % at 10 µM (by protocol). 65,000 compounds, 2.2% hits. AID 573;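 active = growth inhibition at or above a cutoff equal to the mean over every tested compound plus 3 SD, cut at about 60% in these data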;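 note: growth measured after 20 h incubation at 37 °C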
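Doses: one dose of 10 µM final / Material: E. coli BW25113 ΔtolC::kan, tolC deletion mutant strain / Buffer or medium: LB with kanamycin 50 µg/mL / Evaluation: percent growth inhibition / Detection: optical density read at 615 nm / Incubation: 37 °C, 20 h exposure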
PostGolgi yeast: growth inhibition of a yeast mutant, post-Golgi transport screen; post-Golgi transport phenotypic cell assay; inhibition, % at 10 µM; 98,000 compounds, 0.9% hits; AID 739;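 note: yeast cells grown in 1536-well plates; yeast grown about 18 h at 30C before absorbance read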
E coli WT exp: blocks growth of wild type E. coli BW25113; 98,000 compounds, 0.15% hits; growth inhibition, % at 100 µM; OD600 absorbance;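 active = growth inhibition above about 50% at one test dose, limit read from the data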;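 note: growth measured after 20 h incubation at 37 °C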
D1 allo mod: allosterically modulates the human D1 dopamine receptor. B-score at 10 µM. 58,000 compounds, 5.9% hits. HEK293 D1, CRE-luciferase, dopamine EC30 potentiation; actives deviate in either direction. AID 641. P21728;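 active = luminescence count or its row- and column-corrected plate score outside the 99.7% band of the plate's sample wells, on either side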
DAT uptake mod: modulates human dopamine transporter uptake under cocaine. LLC-PK1 hDAT cells, [14C]-dopamine uptake with cocaine IC80; actives deviate in either direction. Q01959. 110,000 compounds, 1.3% hits. B-score at 10 µM;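 active = Z score or B-score, a plate-position-corrected score, falls beyond the plate's 99.7% confidence bounds, in either direction; inactive = both scores lie inside the 99.7% bounds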;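 note: scored against the spread of the other compound wells on the same plate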
Target sequence (Q01959 whole entry, looked up): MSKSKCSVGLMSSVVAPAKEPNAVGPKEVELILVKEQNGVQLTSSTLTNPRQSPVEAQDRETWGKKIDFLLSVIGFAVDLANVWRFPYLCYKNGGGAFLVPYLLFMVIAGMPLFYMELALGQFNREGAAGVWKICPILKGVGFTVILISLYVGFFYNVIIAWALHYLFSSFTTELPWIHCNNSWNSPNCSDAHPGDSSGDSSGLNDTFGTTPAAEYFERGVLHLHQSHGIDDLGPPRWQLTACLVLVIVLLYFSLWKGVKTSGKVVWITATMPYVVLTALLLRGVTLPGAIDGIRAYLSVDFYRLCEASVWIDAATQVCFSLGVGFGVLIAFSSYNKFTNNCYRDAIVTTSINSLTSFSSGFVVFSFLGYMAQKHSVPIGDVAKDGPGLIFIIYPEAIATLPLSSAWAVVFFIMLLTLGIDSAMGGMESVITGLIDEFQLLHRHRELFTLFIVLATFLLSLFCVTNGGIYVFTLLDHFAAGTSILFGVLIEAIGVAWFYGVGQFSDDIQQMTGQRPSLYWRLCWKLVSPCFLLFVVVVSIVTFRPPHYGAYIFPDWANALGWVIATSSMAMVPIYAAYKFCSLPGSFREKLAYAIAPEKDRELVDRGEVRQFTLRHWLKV
PostGolgi ctrl: growth of the yeast control strain, post-Golgi counter-screen | efflux-deficient yeast background strain, growth absorbance A615, 16 h | 98,000 compounds, 5% hits | AID 738 | inhibition, % at 10 µM
D1 mod confirm: confirmation of human D1 dopamine receptor allosteric modulators. shares compounds with D1 allo mod. HEK293 D1 CRE-luciferase, dopamine EC30 potentiation; hits give high values. luminescence at 10 µM. 2,200 compounds, 88% hits;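 active = luminescence in either of two replicates above the same-plate mean plus 3 SD of the low-dose dopamine control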
D1 ag no DA: D1 (human) signaling in absence of dopamine | shares compounds with D1 allo mod | HEK293 D1 CRE-luciferase, luminescence, no dopamine; hits give high values | luminescence at 10 µM | 1,900 compounds, 0.8% hits; in the data active = luminescence above about 3900
Isoprot counter: counter-screen for D1 modulators: isoproterenol response in HEK293 cells | shares compounds with D1 allo mod | HEK293 D1 CRE-luciferase, isoproterenol EC30 counter-screen | calls only at 10 µM | 2,200 compounds, 63% hits | AID 647;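 active = luminescence in either replicate above plate mean of wells with a partly effective reference agonist dose plus 3 SD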;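 note: isoproterenol raises cAMP through native beta-adrenoceptor Gs so signal bypasses D1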
An asterisk follows results filed as active; i = inactive; x = no result given; + = active, no number. Compounds with a hit are over-represented: about 9.3% of the library has one in this group of screens. Cut-off read from the data, not from the text of the source, unless noted: active = inhibition above about 30%; inactive = the rest.

SMILES | tolC growth inh | PostGolgi yeast | E coli WT exp | D1 allo mod | DAT uptake mod | PostGolgi ctrl | D1 mod confirm | D1 ag no DA | Isoprot counter
O=C(CSc1n[nH]c(=O)n1C1CC1)Nc1cc(Cl)ccc1Oc1ccccc1 | 25 | -5 | -4 | -2.5 | -0.31 | 8 | x | x | x
CC(/C=N/n1cnnc1)=C\c1ccco1 | -13 | 8 | 3 | 0.021 | -0.073 | 12 | x | x | x
C=C(C)CSc1nc2c(c(=O)[nH]c(=O)n2C)n1CCC(C)C | 11 | -4 | 4 | 11* | 0.31 | 21 | 22496* | 1732 | +
CCN(CCCNC(=O)C1CCN(S(=O)(=O)c2cnc[nH]2)CC1)c1cccc(C)c1 | -11 | 12 | 9 | 1.8 | -0.0086 | -4 | x | x | x
CS(=O)(=O)N1CC(C(=O)NC2CCCC2)Oc2ccc(Cl)cc21 (stereo not drawn) | x | 1 | 8 | x | -0.064 | -3 | x | x | x
CSc1nccc(Nc2ccccc2)c1C#N | 21 | 8 | 10 | x | 0.033 | 7 | x | x | x
CC[C@@H](C)[C@@H](C(=O)N1CCNCC1)n1cc(CCC(=O)O)nn1 | x | x | x | x | -0.83 | x | x | x | x
Clc1ccc(-n2nnnc2-c2ccccc2)cc1 | 5 | 17 | 4 | 3.5* | -1.2 | 8 | 8784* | 1344 | i
CC1(C)Cc2c(C#N)c(N3CCCC3)nc(-c3ccco3)c2CO1 | 42 | 0 | -10 | 5.3* | 0.58 | 22 | 9980* | 1576 | i
O=C(CSc1nnc(-c2ccccc2NC(=O)c2ccccc2)o1)OC1CCCCC1 | x | x | x | x | 0.13 | x | x | x | x
O=C1[C@H](CC[C@H](O)c2ccc(F)cc2)[C@@H](c2ccc(O)cc2)N1c1ccc(F)cc1 | x | x | x | x | 1.5 | x | x | x | x
O=C(COc1ccc([N+](=O)[O-])cc1)Nc1ccc(C(=O)NCc2cccnc2)cc1 | x | -5 | 21 | x | -0.19 | 9 | x | x | x
CCOc1ncccc1C(=O)OCc1ccc(C(=O)OC)o1 | 4 | 17 | 7 | 8* | 0.098 | 6 | 16096* | 1680 | +
Cc1ccc2nc(NCCO)nc(-c3ccccc3)c2c1 | 6 | 5 | 7 | 14* | x | 13 | 19388* | x | +
CNc1nc(C)c(C#N)c(-c2ccccc2)c1C(C)=O | 13 | 20 | 1 | 5.8* | -0.52 | 9 | 12136* | 1680 | i
c1ccc(Oc2nc(Oc3ccccc3)nc(N3CCOCC3)n2)cc1 | 21 | 5 | -12 | 3.7* | -0.0016 | 31* | 6884* | x | +
Cc1ccc(-c2ccc(=O)n(CC(=O)N3CCN(c4cccc(C)c4)C(C)C3)n2)cc1 (stereo not drawn) | 1 | -1 | -8 | 0.58 | 1 | 12 | x | x | x
CCc1ccc(C2=Nn3c(nnc3-c3cccs3)SC2)cc1 | 21 | -1 | 4 | 8.8* | -0.2 | 13 | 6272* | 976 | i
CCOC(=O)c1c(NC(=O)CN2CCCCC2)sc2c1CCN(C(=O)OCC)C2 | 96* | 13 | -5 | 3.7* | 0.47 | 13 | 7072* | x | +
N#Cc1nc(-c2cccs2)oc1NCC1CCCO1 (stereo not drawn) | -1 | 6 | 11 | 13* | -0.24 | 39* | 18624* | x | i
COc1ccc(-c2cc(C(F)F)n3ncc(C(=O)N4CCSCC4)c3n2)cc1 | 17 | 6 | -3 | 5.2* | 0.043 | 3 | 8908* | 1552 | +
NC(=S)Nc1nc2ccccc2[nH]c1=O | x | 18 | 14 | x | x | 5 | x | x | x
CCC(=O)Nc1nonc1-c1nc2ccccc2n1Cc1ccccc1 | 20 | 1 | -2 | 3.3* | 0.88 | 10 | 13704* | 1604 | +
O=C(Cc1coc2cc3c(cc12)CCC3)OCc1cc(=O)n2c(n1)sc1ccccc12 | 11 | -2 | -8 | -0.23 | -0.33 | 7 | x | x | x
Cc1ccc(-c2cc(C(F)F)nc(NCc3cccnc3)n2)cc1 | 31 | 1 | 3 | 13* | -0.12 | 44* | 16464* | x | +
SMILES | tolC growth inh | PostGolgi yeast | E coli WT exp | D1 allo mod | DAT uptake mod | PostGolgi ctrl | D1 mod confirm | D1 ag no DA | Isoprot counter
COc1ccc(OC)c(C2C(C(N)=O)=C(C)Nc3nc(CCCO)nn32)c1 (stereo not drawn) | -19 | 2 | 5 | 0.2 | -0.0084 | 11 | x | x | x
CCOC(=O)c1[nH]cnc1C(=O)Nc1ccccn1 | -6 | 1 | 2 | 4* | 0.001 | 24 | 10664* | 1452 | i
COc1ccccc1-c1nc(C#N)c(N2CCN(c3ccccc3)CC2)o1 | 20 | 3 | -10 | 2.3 | 0.8 | 26 | x | x | x
CCN=C1SC(CC(=O)NC(N)=O)C(=O)N1CC (stereo not drawn) | -6 | -3 | 3 | 4.3* | -1.4 | 8 | 20476* | 1496 | +
COC(=O)c1cc(Cc2ccc(N)c(C(=O)OC)c2)ccc1N | -6 | -2 | -1 | 3* | 0.4 | 22 | 7532* | x | +
Cc1ccccc1Nc1nc(N)nc(CSc2nc3ccccc3c(=O)n2CCCO)n1 | 16 | -6 | 0 | 3* | 2.7* | 5 | 8640* | 1664 | +
Cc1cc(-c2ccccc2)c(C#N)c(SCC(N)=O)n1 | 8 | 17 | -4 | 5* | 0.041 | 4 | 8124* | 1568 | i
O=C(c1ccccc1)N1CCN(c2ncnc3sc4c(c23)CCC4)CC1 | x | 22 | 5 | x | 1.7 | 5 | x | x | x
O=C(CSc1nnc2scc(-c3ccccc3)n12)NCc1ccc2c(c1)OCO2 | 41 | 7 | 1 | 7.1* | 2.1 | -12 | 15400* | 1784 | +
COC(=O)c1c(NC(=O)Cc2cccs2)sc(C(=O)N2CCCCC2)c1C | 23 | -7 | -11 | 7.3* | -0.94 | 14 | 25076* | 1708 | +
CCOc1cccc2cc(-c3nnc(NCc4ccco4)s3)c(=O)oc12 | 6 | -9 | -1 | 1.9 | 0.77 | 5 | x | x | x
Cc1csc(=O)n1CCC(=O)O | -10 | -2 | -5 | 0.55 | -0.35 | 6 | x | x | x
c1ccc(-c2ncnc3cc4n(c23)CCC4)cc1 | x | x | x | x | 0.19 | x | x | x | x
O=S(=O)(Nc1nc2ccccc2nc1NCc1ccco1)c1cccs1 | 81* | -13 | 4 | 8.4* | -0.85 | -1 | 15532* | 1652 | +
O=c1ccc(Cl)cn1Cc1ccccc1F | x | x | x | x | -1 | x | x | x | x
Cn1c(C(=O)OCC(=O)NCc2ccco2)cc2sccc21 | -16 | 7 | -4 | -0.025 | -0.11 | 0 | x | x | x
Cc1sc2nc(CN(C(=O)NC3CCCCC3)C3CCCC3)[nH]c(=O)c2c1C | x | x | x | x | 0.0079 | x | x | x | x
CCCCCCNC(=O)n1cc(F)c(=O)[nH]c1=O | x | x | x | x | 0.74 | x | x | x | x
N#CCCn1ncn(-c2ccccc2)c1=S | -17 | 7 | -14 | 1.2 | -0.45 | -5 | x | x | x
